{"data": "Measurements from different studies", "P2RX7": "P2X purinoceptor 7 (P2RX7, Homo sapiens, UniProt Q99572)", "IDE": "Insulin-degrading enzyme (IDE, Homo sapiens, UniProt P14735)", "MMP1": "Interstitial collagenase (MMP1, Homo sapiens, UniProt P03956)", "gag-pol integrase": "Gag-Pol polyprotein, integrase (gag-pol, Human immunodeficiency virus 1, UniProt P12497)", "HDAC3": "Histone deacetylase 3 (HDAC3, Homo sapiens, UniProt O15379)", "JAK3": "Tyrosine-protein kinase JAK3 (JAK3, Homo sapiens, UniProt P52333)", "KCNA5": "Potassium voltage-gated channel subfamily A member 5 (KCNA5, Homo sapiens, UniProt P22460)", "MET": "Hepatocyte growth factor receptor (MET, Homo sapiens, UniProt P08581)", "Ptgs2": "Prostaglandin G/H synthase 2 (Ptgs2, Mus musculus, UniProt Q05769)", "note": "Lines come from different studies, so protocols differ."}
{"SMILES": "O=C(Nc1ccccc1OS(=O)(=O)c1cccs1)c1ccc2ncccc2c1", "target": "P2RX7", "effect on": "calcium signal", "mode": "antagonist", "IC50 [nM]": 2480}
{"SMILES": "COC(=O)[C@H](Cc1c[nH]cn1)NC(=O)CN(CC(=O)O)Cc1ccc(C(C)(C)C)cc1", "target": "IDE", "effect on": "enzyme activity", "mode": "inhibitor", "method": "fluorescence", "IC50 [nM]": 2900}
{"SMILES": "CC(C)C[C@H](CC(=O)NO)C(=O)N[C@@H](Cc1ccccc1)C(=O)NCCN1CCOCC1", "target": "MMP1", "effect on": "enzyme activity", "mode": "inhibitor", "method": "absorbance", "IC50 [nM]": 3}
{"SMILES": "CC(C)C[C@H](NC(=O)[C@H](Cc1ccccc1)NC(=O)[C@H](Cc1ccc(O)cc1)NC(=O)CNC(=O)[C@H](CCCNC(=N)N)NC(=O)[C@H](CO)NC(=O)[C@H](CCC(N)=O)NC(=O)[C@H](CO)NC(=O)[C@H](C)NC(=O)[C@H](Cc1ccccc1)NC(=O)[C@@H]1CCCN1C(=O)[C@H](CO)NC(=O)[C@H](CCC(N)=O)NC(=O)[C@H](Cc1ccccc1)NC(=O)[C@H](CCC(=O)O)NC(=O)[C@H](CCC(=O)O)NC(=O)[C@H](CC(=O)O)NC(=O)[C@@H](NC(=O)[C@H](CCCNC(=N)N)NC(=O)[C@@H](N)Cc1ccccc1)C(C)C)C(=O)N[C@@H](Cc1ccccc1)C(=O)N[C@@H](CCCNC(=N)N)C(=O)N1CCC[C@H]1C(=O)N[C@@H](CCCNC(=N)N)C(=O)N[C@@H](CC(N)=O)C(N)=O", "target": "Neuromedin-U receptor 2 (NMUR2, Homo sapiens, UniProt Q9GZQ4)", "effect on": "ligand displacement", "method": "radioligand", "setting": "cell membranes", "IC50 [nM]": 0.22}
{"SMILES": "O=C(Nc1ccccc1OS(=O)(=O)c1ccc([N+](=O)[O-])cc1)c1ccc2ncccc2c1", "target": "P2RX7", "effect on": "calcium signal", "mode": "antagonist", "IC50 [nM]": 1810}
{"SMILES": "O=C(O)[C@H](Cc1ccc2ccccc2c1)NC(=O)C1(c2ccc(F)cc2)CCN(S(=O)(=O)c2ccccc2)CC1", "target": "gag-pol integrase", "effect on": "enzyme activity", "mode": "inhibitor", "method": "TR-FRET", "IC50 [nM]": 150000}
{"SMILES": "CN1CCN(c2ccc(Nc3ncc4cc(C#N)c(=O)n(C5CCCC5)c4n3)cc2)CC1", "target": "Serine/threonine-protein kinase Nek9 (NEK9, Homo sapiens, UniProt Q8TD19)", "effect on": "enzyme activity", "mode": "inhibitor", "IC50 [nM]": 399}
{"SMILES": "O=C(O)CN(CC(=O)N[C@@H](Cc1c[nH]cn1)C(=O)NCc1ccccc1)Cc1ccccc1", "target": "IDE", "effect on": "enzyme activity", "mode": "inhibitor", "method": "fluorescence", "IC50 [nM]": 1400}
{"SMILES": "CCC[C@H](NC(=O)C1CN(C)C1)c1ncc(-c2cc3ccccc3nc2OC)[nH]1", "target": "HDAC3", "effect on": "enzyme activity", "mode": "inhibitor", "method": "fluorescence", "IC50 [nM]": 160}
{"SMILES": "Cc1nc2ccc(Br)cc2c(-c2ccc(Cl)cc2)c1C(OC(C)(C)C)C(=O)O (stereo not drawn)", "target": "gag-pol integrase", "effect on": "enzyme activity", "mode": "inhibitor", "method": "TR-FRET", "IC50 [nM]": 120}
{"SMILES": "CC(C)(C)n1nc(-c2cnc3cc(OC4CC4)ccc3c2)c(C(N)=O)c1N", "target": "JAK3", "effect on": "cell-free assay", "IC50 [nM]": "> 10000"}
{"SMILES": "C[C@H]1C[C@@H](N2C(=N)N[C@](C)(c3cccc(Nc4ccc(C5CC5)nc4)c3Cl)CC2=O)CCO1", "target": "KCNA5", "effect on": "ion current", "mode": "inhibitor", "method": "patch clamp", "IC50 [nM]": 4620}
{"SMILES": "COc1ccc(S(=O)(=O)N2Cc3cc(O)c(O)cc3CC2C(=O)NO)cc1 (stereo not drawn)", "target": "MMP1", "effect on": "enzyme activity", "mode": "inhibitor", "IC50 [nM]": 10000}
{"SMILES": "Sc1nnc(-c2cc(-c3ccccc3)nc3ccccc23)o1", "target": "P2RX7", "effect on": "calcium signal", "mode": "antagonist", "IC50 [nM]": 7270}
{"SMILES": "O=C(O)[C@H](Cc1ccc2ccccc2c1)NC(=O)C1(c2ccc3ccccc3c2)CCN(S(=O)(=O)c2ccccc2)CC1", "target": "gag-pol integrase", "effect on": "enzyme activity", "mode": "inhibitor", "method": "TR-FRET", "IC50 [nM]": 54700}
{"SMILES": "Cc1[nH]c(/C=C2\\C(=O)Nc3ccc(S(=O)(=O)N(C)c4cccc(Cl)c4)cc32)c(C)c1C(=O)N1CCN(C)CC1", "target": "Hepatocyte growth factor receptor, non-phosphorylated (MET, Homo sapiens, UniProt P08581)", "effect on": "enzyme activity", "mode": "inhibitor", "method": "TR-FRET", "IC50 [nM]": 5}
{"SMILES": "O=C(Nc1cc(-c2ccc(Cl)cc2)[nH]n1)c1cccnc1", "target": "crk3 (Leishmania mexicana, UniProt O15851)", "effect on": "enzyme activity", "mode": "inhibitor", "method": "radiometric", "IC50 [nM]": 2400}
{"SMILES": "O=C(O)C1=CC(=C(c2ccc(O)c(C(=O)O)c2)c2ccc(O)c(C(=O)O)c2)C=CC1=O", "target": "Lysosomal acid lipase/cholesteryl ester hydrolase (LIPA, Homo sapiens, UniProt P38571)", "effect on": "enzyme activity", "mode": "inhibitor", "IC50 [nM]": 1340}
{"SMILES": "CCOCc1nc(O)c(-c2nnc(Cc3ccc(Cl)cn3)o2)c(O)c1-c1c(OC)cccc1OC", "target": "Alpha-1B adrenergic receptor (ADRA1B, Homo sapiens, UniProt P35368)", "effect on": "ligand displacement", "method": "radioligand", "IC50 [nM]": "> 30000"}
{"SMILES": "O=C(O)CN(CCCc1ccccc1)CC(=O)N[C@H](CO)Cc1c[nH]cn1", "target": "IDE", "effect on": "enzyme activity", "mode": "inhibitor", "method": "fluorescence", "IC50 [nM]": 1600}
{"SMILES": "Cc1cc(Oc2ccc(NC(=O)c3sc(-c4ccc(F)cc4)nc3C)cc2)c2nncn2n1", "target": "MET", "effect on": "enzyme activity", "mode": "inhibitor", "method": "mobility shift", "IC50 [nM]": 790}
{"SMILES": "COC(=O)CN(CC(=O)N[C@@H](Cc1c[nH]cn1)C(=O)OC)Cc1ccccc1", "target": "IDE", "effect on": "enzyme activity", "mode": "inhibitor", "method": "fluorescence", "IC50 [nM]": "> 100000"}
{"SMILES": "O=C(O)CC1=C/C(=C\\c2cccc(-c3ccc(F)cc3)n2)c2ccc(F)cc21", "target": "Ptgs2", "effect on": "enzyme activity", "mode": "inhibitor", "IC50 [nM]": 670}
{"SMILES": "Cc1cc(Oc2ccc(NC(=O)c3sc(-c4ccccc4)nc3C)cc2)c2nncn2n1", "target": "MET", "effect on": "enzyme activity", "mode": "inhibitor", "method": "mobility shift", "IC50 [nM]": 880}
{"SMILES": "Cc1ccc(S(=O)(=O)Oc2ccccc2NC(=O)c2ccc3ncccc3c2)cc1", "target": "P2RX7", "effect on": "calcium signal", "mode": "antagonist", "IC50 [nM]": 1490}
{"SMILES": "CNC(=O)c1cc2c(Oc3ccc(NC(=O)C4(C(=O)Nc5ccc(F)cc5)CC4)cc3)ccnc2cc1OC", "target": "Hepatocyte growth factor receptor (MET, Homo sapiens, UniProt P08581, D1228H)", "effect on": "enzyme activity", "mode": "inhibitor", "method": "radiometric", "IC50 [nM]": 4}
{"SMILES": "COC(=O)[C@H](Cc1c[nH]cn1)NC(=O)CN(CCc1c[nH]c2ccccc12)CC(=O)O", "target": "IDE", "effect on": "enzyme activity", "mode": "inhibitor", "method": "fluorescence", "IC50 [nM]": 1200}
{"SMILES": "CC/C=C\\C/C=C\\C/C=C\\C/C=C\\C/C=C\\CCCC(=O)O", "target": "POLE (Homo sapiens, UniProt Q07864)", "effect on": "enzyme activity", "mode": "inhibitor", "IC50 [nM]": 35000}
{"SMILES": "CC[C@H](C)[C@H](NC(C)=O)C(=O)N[C@@H](CCC(=O)O)C(=O)N[C@H](C(=O)N[C@H](C=O)CC(=O)O)[C@@H](C)O", "target": "Caspase-9 (CASP9, Homo sapiens, UniProt P55211)", "effect on": "enzyme activity", "mode": "inhibitor", "IC50 [nM]": 21.7}
{"SMILES": "Nc1ncnc2c1c(COc1cccc(Cl)c1)nn2C1CCOCC1", "target": "TGF-beta receptor type-1 (TGFBR1, Homo sapiens, UniProt P36897)", "effect on": "cell-free assay", "method": "TR-FRET", "IC50 [nM]": 820}
{"SMILES": "CCOc1ccc2c(-c3cc(C)nc(Nc4cc(OC)cc(C(F)(F)F)c4)n3)cnn2n1", "target": "Homeodomain-interacting protein kinase 1 (HIPK1, Homo sapiens, UniProt Q86Z02)", "effect on": "enzyme activity", "mode": "inhibitor", "IC50 [nM]": "> 10000"}
{"SMILES": "CNCCCC(c1ccccc1)(c1ccccc1)c1ccccc1", "target": "Kinesin-like protein KIF11 (KIF11, Homo sapiens, UniProt P52732)", "effect on": "ATPase activity", "mode": "inhibitor", "IC50 [nM]": 386}
{"SMILES": "Cc1cnc(-c2ccc(-c3ccc(NC(=O)Nc4c(F)cc(F)cc4F)cc3F)c3c2C(=O)NC3)[nH]1", "target": "MET", "effect on": "enzyme activity", "mode": "inhibitor", "IC50 [nM]": 13.6}
{"SMILES": "Cc1ccc(C(=O)Nc2ccc(Oc3cc4cnn(C)c4cc3-c3cn[nH]c3)c(F)c2)c(=O)n1-c1ccc(F)cc1", "target": "Macrophage colony-stimulating factor 1 receptor (CSF1R, Homo sapiens, UniProt P07333)", "effect on": "phosphorylation in cells", "mode": "inhibitor", "method": "western blot", "IC50 [nM]": 300}
{"SMILES": "CCOC(=O)CC1=C/C(=C\\c2ccc(-c3ccccc3)cc2)c2ccc(F)cc21", "target": "Ptgs2", "effect on": "enzyme activity", "mode": "inhibitor", "IC50 [nM]": "~10000"}
{"SMILES": "COC(=O)[C@H](Cc1c[nH]cn1)NC(=O)CN(Cc1ccccc1)c1c(O)c(=O)c1=O", "target": "IDE", "effect on": "enzyme activity", "mode": "inhibitor", "method": "fluorescence", "IC50 [nM]": 12500}
{"SMILES": "CC(C)C[C@H]1CC(=O)N[C@@H](C)C(=O)N[C@@H](CCCCCC(=O)O)C(=O)N[C@@H](Cc2c[nH]c3ccccc23)C(=O)N1", "target": "HDAC3", "effect on": "enzyme activity", "mode": "inhibitor", "IC50 [nM]": 600}
{"SMILES": "O=C(Nc1ccn(Cc2ccc(O)cc2C(F)(F)F)n1)c1c(F)cccc1F", "target": "KCNA5", "effect on": "ion current", "mode": "inhibitor", "IC50 [nM]": "> 10000"}
{"SMILES": "CN(C)C(=O)[C@H](Cc1c[nH]cn1)NC(=O)CN(CC(=O)O)Cc1ccccc1", "target": "IDE", "effect on": "enzyme activity", "mode": "inhibitor", "method": "fluorescence", "IC50 [nM]": 6900}
{"SMILES": "COc1ccc2c(Oc3ccc4c(C(=O)Nc5ccccc5N)cccc4c3)ccnc2c1", "target": "MET", "effect on": "enzyme activity", "mode": "inhibitor", "IC50 [nM]": "> 500"}
{"SMILES": "Cc1noc([C@H](Cc2c[nH]cn2)NC(=O)CN(CCCc2ccccc2)CC(=O)O)n1", "target": "IDE", "effect on": "enzyme activity", "mode": "inhibitor", "method": "fluorescence", "IC50 [nM]": 500}
{"SMILES": "O=C(Nc1ccccc1OS(=O)(=O)c1ccc(F)cc1)c1ccc2ncccc2c1", "target": "P2RX7", "effect on": "calcium signal", "mode": "antagonist", "IC50 [nM]": 624}
{"SMILES": "O=C(Nc1ccccc1)c1cc([N+](=O)[O-])ccc1Cl", "target": "Peroxisome proliferator-activated receptor alpha (PPARA, Homo sapiens, UniProt Q07869)", "effect on": "ligand displacement", "method": "TR-FRET", "IC50 [nM]": 26}
{"SMILES": "Cc1cc(Oc2ccc(NC(=O)c3sc(-c4ccccc4)nc3C)cc2F)c2nncn2n1", "target": "MET", "effect on": "enzyme activity", "mode": "inhibitor", "method": "mobility shift", "IC50 [nM]": 630}
{"SMILES": "Oc1c2ccccc2c2c3c(cccc13)N=N2", "target": "JAK3", "effect on": "enzyme activity", "mode": "inhibitor", "IC50 [nM]": 344}
